Columns and labels:
Parameters in all cases: dose 5 mg/kg, dosed compound name [14C]CS-1036, route oral
Details in all cases: in vivo
[1] = Drug uptake in albino F344/DuCrlCrlj rat fat assessed as ng equivalent of CS-1036 at 5 mg/kg, po after 168 hrs by liquid scintillation counting; type: ADME, organism-based, Adipose tissue
Procedure, shortened: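 Male F344/DuCrlCrlj rats (bought at 7 weeks, acclimatized 5–6 days; 159–167 g; n = 3 per time point) received a single oral dose of [14C]CS-1036 at 5 mg/kg. White adipose tissue was collected after abdominal aortic bleeding at 1, 4, 8, 24, 72, 168 or 336 h. Samples were counted by LSC with external-standard efficiency correction. Results were converted to ng equivalents per g from specific activity and sample weight.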

[2] = tested on: Cerebrum; experiment: Drug uptake in albino F344/DuCrlCrlj rat cerebrum assessed as ng equivalent of CS-1036 at 5 mg/kg, po after 336 hrs by liquid scintillation counting; type: ADME, organism-based
Procedure, shortened: (§1)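 Single oral [14C]CS-1036 at 5 mg/kg was given to male rats (159–167 g; n = 3). Cerebrum was collected after aortic bleeding at 1, 4, 8, 24, 72, 168 or 336 h, weighed, and homogenized in 2 volumes of saline. A 0.5 ml aliquot was solubilized in Soluene-350 and counted by LSC with external-standard correction. Results are in ng equivalent/g tissue from specific activity and sample weight.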

[3] = tested on: Harderian gland; experiment: Drug uptake in albino F344/DuCrlCrlj rat harderian gland at 5 mg/kg, po after 1 hr by liquid scintillation counting; type: ADME, organism-based
[4] = tested on: Blood; experiment: Drug uptake in albino F344/DuCrlCrlj rat blood assessed as ng equivalent of CS-1036 at 5 mg/kg, po after 168 hrs by liquid scintillation counting; type: ADME, organism-based
Procedure, shortened: (§2)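 Male F344/DuCrlCrlj rats (159–167 g; n = 3 per time point) received a single oral dose of [14C]CS-1036 at 5 mg/kg. Blood was taken from the abdominal aorta at 1, 4, 8, 24, 72, 168 and 336 h. Radioactivity was counted by LSC with external-standard efficiency correction. Results were converted to ng equivalent of CS-1036/ml using specific activity and sample volume, and reported as mean + S.D.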

[5] = tested on: Lung; experiment: Drug uptake in albino F344/DuCrlCrlj rat lung assessed as ng equivalent of CS-1036 at 5 mg/kg, po after 336 hrs by liquid scintillation counting; type: ADME, organism-based
[6] = tested on: Spleen; experiment: Drug uptake in albino F344/DuCrlCrlj rat spleen at 5 mg/kg, po after 24 hrs by liquid scintillation counting; type: ADME, organism-based
[7] = tested on: Zone of skin; experiment: Drug uptake in albino F344/DuCrlCrlj rat skin at 5 mg/kg, po after 4 hrs by liquid scintillation counting; type: ADME, organism-based
[8] = tested on: Thymus; experiment: Drug uptake in albino F344/DuCrlCrlj rat thymus at 5 mg/kg, po after 1 hr by liquid scintillation counting; type: ADME, organism-based
[9] = tested on: Cerebrum; experiment: Drug uptake in albino F344/DuCrlCrlj rat cerebrum assessed as ng equivalent of CS-1036 at 5 mg/kg, po after 4 hrs by liquid scintillation counting; type: ADME, organism-based; procedure, shortened: as §1
[10] = Drug uptake in albino F344/DuCrlCrlj rat testis assessed as ng equivalent of CS-1036 at 5 mg/kg, po after 168 hrs by liquid scintillation counting; type: ADME, organism-based
[11] = tested on: Small intestine; experiment: Drug uptake in albino F344/DuCrlCrlj rat small intestine assessed as ng equivalent of CS-1036 at 5 mg/kg, po after 24 hrs by liquid scintillation counting; type: ADME, organism-based
[12] = tested on: Cerebellum; experiment: Drug uptake in albino F344/DuCrlCrlj rat cerebellum assessed as ng equivalent of CS-1036 at 5 mg/kg, po after 72 hrs by liquid scintillation counting; type: ADME, organism-based
[13] = tested on: Lung; experiment: Drug uptake in albino F344/DuCrlCrlj rat lung at 5 mg/kg, po after 336 hrs by liquid scintillation counting; type: ADME, organism-based
[14] = tested on: Spleen; experiment: Drug uptake in albino F344/DuCrlCrlj rat spleen assessed as ng equivalent of CS-1036 at 5 mg/kg, po after 4 hrs by liquid scintillation counting; type: ADME, organism-based
[15] = tested on: Blood; experiment: Drug uptake in albino F344/DuCrlCrlj rat blood assessed as ng equivalent of CS-1036 at 5 mg/kg, po after 8 hrs by liquid scintillation counting; type: ADME, organism-based; procedure, shortened: as §2
[16] = tested on: Plasma; experiment: Drug uptake in albino F344/DuCrlCrlj rat plasma assessed as ng equivalent of CS-1036 at 5 mg/kg, po after 24 hrs by liquid scintillation counting; type: ADME, organism-based
[17] = Drug uptake in albino F344/DuCrlCrlj rat bone marrow assessed as ng equivalent of CS-1036 at 5 mg/kg, po after 1 hr by liquid scintillation counting; type: ADME, organism-based
[18] = tested on: Heart; experiment: Drug uptake in albino F344/DuCrlCrlj rat heart assessed as ng equivalent of CS-1036 at 5 mg/kg, po after 168 hrs by liquid scintillation counting; type: ADME, organism-based
[19] = Drug uptake in albino F344/DuCrlCrlj rat brown fat at 5 mg/kg, po after 24 hrs by liquid scintillation counting; type: ADME, organism-based, Brown adipose tissue
[20] = Drug uptake in albino F344/DuCrlCrlj rat epididymis at 5 mg/kg, po after 8 hrs by liquid scintillation counting; type: ADME, organism-based
[21] = Drug uptake in albino F344/DuCrlCrlj rat trachea at 5 mg/kg, po after 24 hrs by liquid scintillation counting; type: ADME, organism-based
[22] = tested on: Aorta; experiment: Drug uptake in albino F344/DuCrlCrlj rat aorta at 5 mg/kg, po after 168 hrs by liquid scintillation counting; type: ADME, organism-based
[23] = Drug uptake in albino F344/DuCrlCrlj rat epididymis assessed as ng equivalent of CS-1036 at 5 mg/kg, po after 72 hrs by liquid scintillation counting; type: ADME, organism-based
[24] = tested on: Stomach; experiment: Drug uptake in albino F344/DuCrlCrlj rat stomach assessed as ng equivalent of CS-1036 at 5 mg/kg, po after 4 hrs by liquid scintillation counting; type: ADME, organism-based
[25] = tested on: Large intestine; experiment: Drug uptake in albino F344/DuCrlCrlj rat large intestine assessed as ng equivalent of CS-1036 at 5 mg/kg, po after 72 hrs by liquid scintillation counting; type: ADME, organism-based
[26] = tested on: Heart; experiment: Drug uptake in albino F344/DuCrlCrlj rat heart at 5 mg/kg, po after 72 hrs by liquid scintillation counting; type: ADME, organism-based
[27] = tested on: Plasma; experiment: Drug uptake in albino F344/DuCrlCrlj rat plasma at 5 mg/kg, po after 8 hrs by liquid scintillation counting; type: ADME, organism-based
[28] = tested on: Harderian gland; experiment: Drug uptake in albino F344/DuCrlCrlj rat harderian gland at 5 mg/kg, po after 72 hrs by liquid scintillation counting; type: ADME, organism-based
[29] = Drug uptake in albino F344/DuCrlCrlj rat testis assessed as ng equivalent of CS-1036 at 5 mg/kg, po after 8 hrs by liquid scintillation counting; type: ADME, organism-based
[30] = Drug uptake in albino F344/DuCrlCrlj rat thyroid gland assessed as ng equivalent of CS-1036 at 5 mg/kg, po after 1 hr by liquid scintillation counting; type: ADME, organism-based
[31] = tested on: Heart; experiment: Drug uptake in albino F344/DuCrlCrlj rat heart assessed as ng equivalent of CS-1036 at 5 mg/kg, po after 72 hrs by liquid scintillation counting; type: ADME, organism-based
[32] = tested on: Large intestine; experiment: Drug uptake in albino F344/DuCrlCrlj rat large intestine assessed as ng equivalent of CS-1036 at 5 mg/kg, po after 24 hrs by liquid scintillation counting; type: ADME, organism-based

## C[C@H]1O[C@@H](O[C@H]2[C@H](O)[C@@H](O)[C@@H](O[14C@H]3[14C@H](O)[14CH2]N[14C@@H]3[14CH2]O)O[C@@H]2CO)[C@H](O)[C@@H](O)[C@@H]1O
[1]
  Radiolabel recovery: 64 ngequiv/g
[2]
  Radiolabel recovery: 2.36 ngequiv/g
[3]
  Radiolabel recovery: 30.2 ngequiv/g
[4]
  Radiolabel recovery: 3.52 ngequiv/ml
[5]
  Radiolabel recovery: 3.93 ngequiv/g
[6]
  Radiolabel recovery: 82.4 ngequiv/g
[7]
  Radiolabel recovery: 33 ngequiv/g
[8]
  Radiolabel recovery: 23.2 ngequiv/g
[9]
  Radiolabel recovery: 1.4 ngequiv/g
[10]
  Radiolabel recovery: 3.81 ngequiv/g
[11]
  Radiolabel recovery: 7.5 ngequiv/g
[12]
  Radiolabel recovery: 6.4 ngequiv/g
[13]
  Radiolabel recovery: 8.43 ngequiv/g
[14]
  Radiolabel recovery: 6.3 ngequiv/g
[15]
  Radiolabel recovery: 6.5 ngequiv/ml
[16]
  Radiolabel recovery: 6.1 ngequiv/ml
[17]
  Radiolabel recovery: 4.6 ngequiv/g
[18]
  Radiolabel recovery: 5.9 ngequiv/g
[19]
  Radiolabel recovery: 200 ngequiv/g
[20]
  Radiolabel recovery: 40.8 ngequiv/g
[21]
  Radiolabel recovery: 43.2 ngequiv/g
[22]
  Radiolabel recovery: 18.1 ngequiv/g
[23]
  Radiolabel recovery: 8.3 ngequiv/g
[24]
  Radiolabel recovery: 41 ngequiv/g
[25]
  Radiolabel recovery: 29.5 ngequiv/g
[26]
  Radiolabel recovery: 27.5 ngequiv/g
[27]
  Radiolabel recovery: 27.7 ngequiv/ml
[28]
  Radiolabel recovery: 119 ngequiv/g
[29]
  Radiolabel recovery: 24.1 ngequiv/g
[30]
  Radiolabel recovery: 7.2 ngequiv/g
[31]
  Radiolabel recovery: 9.2 ngequiv/g
[32]
  Radiolabel recovery: 138 ngequiv/g

— ChEMBL document CHEMBL3526002, “Tissue distribution and identification of radioactivity components at elimination phase after oral administration of [¹⁴C]CS-1036, an α-amylase inhibitor, to rats” (Drug Metab Dispos, 2013)
